Compound activity from PubChem.
Shown are actives, neighbours in structure and some others; about 3.4% of the full set was active somewhere.
CHRM1 agonist: human M1 muscarinic receptor agonism | P11229 | CHO-K1 hM1, Fluo-8 calcium fluorescence, agonist mode; 0% DMSO, 100% acetylcholine EC100 | activation, % at 3 µM | actives 0.33% (n = 360,000) | AID 588814;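 active means activation above the run's mean compound activation plus 3 SD, cut at about 16% in these data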;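 further: peak over basal fluorescence ratio within a 140 s kinetic read after compound addition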
Target sequence (P11229 whole entry, looked up): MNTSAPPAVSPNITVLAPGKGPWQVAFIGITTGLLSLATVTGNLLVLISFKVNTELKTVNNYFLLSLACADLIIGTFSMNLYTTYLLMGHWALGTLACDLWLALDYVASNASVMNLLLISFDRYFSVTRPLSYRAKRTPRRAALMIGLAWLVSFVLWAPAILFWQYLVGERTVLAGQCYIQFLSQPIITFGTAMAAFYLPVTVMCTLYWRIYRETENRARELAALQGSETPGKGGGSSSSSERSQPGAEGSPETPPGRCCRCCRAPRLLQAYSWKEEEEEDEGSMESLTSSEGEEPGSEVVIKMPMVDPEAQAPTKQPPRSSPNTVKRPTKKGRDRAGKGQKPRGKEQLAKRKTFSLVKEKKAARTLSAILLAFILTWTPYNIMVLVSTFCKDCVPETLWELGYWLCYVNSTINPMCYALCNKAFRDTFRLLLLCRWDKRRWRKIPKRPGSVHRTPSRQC
M1 PAM: positive allosteric modulators of human M1 muscarinic receptor; actives 0.088% (n = 360,000); activation, % at 3 µM; CHO-K1 hM1, Fluo-8 calcium fluorescence, ACh EC20; 0% = ACh EC20, 100% = maximal ACh; in the data active means activation above about 19%, passing the limit was not always enough
TAAR1 agonist: agonists of human TAAR1 | CHO RD-HGA16 TAAR1, Fluo-8 calcium fluorescence; vehicle wells 0%, saturating PEA agonist 100% | activation, % at 3 µM | actives 0.99% (n = 360,000) | AID 624467;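 active means activation above the mean activation of all test compounds in the run plus 3 SD, cut at about 38% in these data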
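Signal – calcium-sensitive Fluo-8 signal, excitation 470-495, emission 515-575 nm · System – RD-HGA16 (CHO) cells co-expressing Gα16 and hTAAR1 · Incubation – 17-24 h seeding, 75 min 37 °C dye, 30 min RT · Compound dosing – 3 µM single concentration · Repeats – no replicates (n 1)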
M1 antag: human CHRM1 antagonism; CHO-K1 hM1, Fluo-8 calcium fluorescence, ACh EC80 antagonist; P11229; AID 588852; actives 1.3% (n = 360,000); inhibition, % at 3 µM;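 active means percent inhibition above its own plate's cutoff, namely the mean of that plate's compound wells plus 3 SD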;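 further: peak over basal fluorescence ratio during 140 s after agonist addition; 0% = ACh EC80 plus DMSO and 100% = DMSO alone without agonist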
TAAR1 antag: antagonists of human TAAR1; actives 1.5% (n = 360,000); CHO RD-HGA16 TAAR1, Fluo-8 calcium fluorescence, antagonist; AID 624466; Q96RJ0; inhibition, % at 3 µM;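 active means inhibition above a per-plate cutoff, the mean inhibition of test compounds on that plate plus 3 SD, cut at about 49% in these data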;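 further: 0% = DMSO plus EC80 beta-PEA response and 100% = DMSO alone without agonist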
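Test system: CHO RD-HGA16 cells bearing hTAAR1 | Reagent: β-PEA, EC80 | Compound dosing: 3 µM, single point | Schedule: Dye loading 75 min at 37 °C, then 30 min room temperature | Signal: Calcium fluorescence with Fluo-8 | Evaluation: Percent inhibition of PEA-evoked calcium signal, max/basal emission ratio | Control set: DMSO-only wells and EC80 β-PEA-stimulated wells | Repeats: Singlicate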
An asterisk follows results filed as active; . = no result shown.

SMILES | CHRM1 agonist | M1 PAM | TAAR1 agonist | M1 antag | TAAR1 antag
CN1C(=O)CSc2ccc(NC(=O)N3CCc4ccccc43)cc21 | -9.1 | -1.6 | 19.6 | -6.3 | 55.5*
O=C(NCC(F)(F)F)c1[nH]c(C(F)(F)F)nc1-c1ccccc1 | 1.4 | -0.7 | 1.6 | -20.0 | -7.2
O=C(Nc1cccc(Cl)c1)Nc1ccc2nccnc2c1 | 5.0 | -8.0 | 47.3* | 14.8 | 58.2*
CCOC(=O)C1CCCN(C(=O)/C=C/c2ccc(Cl)cc2)C1 (stereo unspecified) | 3.0 | 3.8 | 0.9 | -2.0 | -2.5
CCC(CC)CN1CCC(CN2C(=S)NC[C@@H]2Cc2ccccc2)CC1 | . | . | 1.1 | . | -13.8
Nc1nc2c(ncn2[C@@H]2O[C@H](C(=O)NCCCN3CCCC3=O)[C@@H](O)[C@H]2O)c(=O)[nH]1 | . | . | 2.3 | . | -18.4
c1ccc(COc2ccc(OCCCN3CCCC3)cc2)cc1 | -9.8 | -21.1 | 3.1 | 45.5* | -22.1
C=CCc1cc(Cl)ccc1OCCCNC(C)CC (stereo unspecified) | -7.3 | -22.4 | 13.5 | 24.3* | -3.4
COc1ccc2c(c1)[C@@H](NC(=O)c1ccncc1)[C@@H]1Cc3ccccc3[C@H]21 | . | . | 0.1 | . | -9.2
Cc1cc(OCCn2cnc3ccccc3c2=O)ccc1[N+](=O)[O-] | -7.2 | 0.8 | 2.0 | 0.6 | 6.1
CC(C)c1ccc(CC(=O)N2CCC2(C)C(=O)Nc2cccc(C#N)c2)cc1 (stereo unspecified) | -0.1 | -12.4 | 0.7 | 16.5 | -1.6
O=C(Nc1ccon1)c1ccc(OC2CCCC2)cc1 | -1.2 | -3.4 | 5.9 | 5.8 | 5.1
COc1cccc(/C=C2\SC(=S)N(CCCC(=O)N(CCO)c3ccccc3)C2=O)c1 | 8.5 | 0.8 | 3.5 | 1.7 | 48.7*
COc1cc(C)ccc1S(=O)(=O)N1CCN(C23CC4CC(CC(C4)C2)C3)CC1 | -8.9 | -21.6 | 12.6 | 98.4* | -10.7
C/C=C/C=C/C(=O)c1cc(C)c(OC(=O)CNC(=O)OC(C)(C)C)c(C)c1O | . | . | 2.7 | . | 31.1
CSCCC(C(=O)NC1CCCC1)n1c(C2CC2)nc2ccccc21 (stereo unspecified) | . | . | 0.9 | . | -22.1
O=C1OC[C@@H]2CCCN2C(=O)[C@@H](CC(=O)N(CCO)Cc2ccccc2)C/C=C\C[C@@H]1Cc1ccc(F)cc1 | -1.3 | -2.9 | 26.1 | 0.7 | 53.9*
Cc1ccc(C(=O)N2N=C(c3cccc(NS(C)(=O)=O)c3)CC2c2cccs2)cc1 (stereo unspecified) | -0.3 | 2.6 | 11.5 | -5.0 | 51.1*
CCC(=O)Nc1ccc(NC(=S)NC(=O)/C=C/c2ccco2)cc1 | -1.7 | 14.2 | 2.7 | -18.4 | -2.3
CN(C)S(=O)(=O)c1ccc(NC(=O)c2ccc(Br)o2)cc1 | -4.7 | -2.2 | . | 2.7 | .
Fc1ccc(CN2CCN(c3ncc(Cc4ccccc4)cn3)CC2)c(Cl)c1 | . | . | 0.7 | . | -23.2
CN1C(=O)[C@@]2(O[C@H]3c4ccccc4C=CN3C3=C2C(=O)CCC3)c2ccccc21 | . | . | 2.3 | . | -9.9
Cc1sc2ncnc(N3CCC(C(=O)Nc4ccc(Cl)c(Cl)c4)CC3)c2c1C | -4.0 | -5.1 | 15.9 | 5.2 | 23.7
COC(=O)c1ccc(CN2CCC(n3nccc3NC(=O)C3CC3)CC2)cc1 | 18.7* | 5.3 | 0.6 | -6.5 | -13.9
CCOc1ccccc1NC(=O)CN1CCCCCC1 | -10.4 | -15.3 | 1.3 | 26.4* | -25.9
SMILES | CHRM1 agonist | M1 PAM | TAAR1 agonist | M1 antag | TAAR1 antag
COc1ccc(NS(=O)(=O)c2ccc(NC(=S)NC(=O)C(C)C)cc2)cc1 | 19.5* | 4.3 | 76.8* | 2.0 | 19.6
CCCNC(=S)NC1CC2CCCC(C1)N2Cc1ccc(F)cc1 (stereo unspecified) | -9.3 | -22.6 | -1.7 | 48.1* | -20.0
O=C(C1CC1)N1c2ccccc2Sc2ccccc21 | -11.2 | -17.8 | 3.1 | 23.0 | -12.3
O=C(c1ccccc1)C12COc3ccccc3C1ON=C2c1ccccc1 (stereo unspecified) | . | . | 2.6 | . | -11.4
COC(=O)C1=CN(c2ccc(C(C)(C)C)cc2)C(N)=C(C#N)C1c1cccc([N+](=O)[O-])c1 (stereo unspecified) | . | . | -0.1 | . | -13.3
Cc1ccc(CN2CC(N3CCN(CC4CC4)CC3)CS2(=O)=O)cc1 (stereo unspecified) | -8.1 | 2.6 | -1.5 | 5.4 | -15.5
OC(c1ccccc1)(c1ccccc1)C1CCN(CCCOc2ccncc2)CC1 | . | . | 33.4 | . | 20.7
Cc1cc2c(cc(C(=O)N3CCC(C(=O)N4CCCC4)CC3)n2Cc2c(F)cccc2Cl)o1 | -0.8 | -12.7 | 1.1 | 30.5* | -20.4
N/N=C(\c1ccccc1)C12CN3CN(CN(C3)C1)C2 | -9.3 | -26.6 | 4.8 | 57.8* | -12.8
Cn1c(CCNC(=O)c2ccccc2F)nnc1SCc1nc2ccccc2c(=O)[nH]1 | 4.1 | 29.6* | 3.4 | -46.3 | -22.5
COc1ccccc1C(CNC(=O)c1cccc(S(=O)(=O)Nc2ccc(C)cc2)c1)N1CCCC1 (stereo unspecified) | -7.2 | -23.1 | 9.2 | 77.6* | -8.6
CN(C(=O)c1cccc(NC(=O)Cc2ccc([N+](=O)[O-])cc2)c1)C1CCCC1 | -5.2 | -7.6 | 7.6 | 6.2 | 9.9
O=C(COc1ccc(Br)cc1)N(Cc1nnc(-c2ccccc2Cl)o1)C1CC1 | -4.8 | -23.3 | 2.5 | 37.4* | 21.9
c1ccc(Nc2cccc3ccccc23)cc1 | -4.3 | -0.8 | -2.4 | 0.1 | 4.0
Cc1c(C(=O)NCCc2ccccc2)oc2ccc(S(=O)(=O)N3CCOCC3)cc12 | 2.9 | 0.4 | 38.1* | 6.9 | 28.9
Oc1ccccc1C=NN1CCCCCC1 | -6.4 | -4.5 | 5.6 | 8.6 | 2.0
CCCc1ccc(OCc2ccc(C(=O)N3CCN(c4ccccn4)CC3)o2)c(OC)c1 | 0.3 | -14.0 | 8.9 | 16.1 | 50.6*
Cc1cc(C)nc(/N=C(\N)Nc2ccc3c(c2)OCCO3)n1 | -11.1 | -2.7 | 4.1 | -5.8 | 9.1
O=C(CC12CC3CC(CC(Br)(C3)C1)C2)NC1CCCC1 | -14.6 | -37.2 | 0.1 | 54.5* | 1.8
O=C(C1CCN(c2ncnc3c2nc2n3CCCCC2)CC1)N1CCN(c2cccc(Cl)c2)CC1 | -0.1 | -16.5 | 9.4 | 27.2 | 63.4*
Cc1cccc(Cl)c1NC(=O)NCCCN1CCCCC1C (stereo unspecified) | -10.9 | 7.1 | 0.7 | -4.7 | -9.6
